The text below walks through data of ChEMBL document CHEMBL5055625, “Saturated Oxo Fatty Acids (SOFAs): A Previously Unrecognized Class of Endogenous Bioactive Lipids Exhibiting a Cell Growth Inhibitory Activity” (J Med Chem, 2021).

Calls of active or inactive are those of the source. The calls are words filed in the database; no cut-off is given here. Where only a bound is given, the exact number is not on record here.

Broadly, the IC50 is the point on the concentration scale where inhibition reaches its midpoint.

In data set [1] the test system is A549. The experiment in a line: Growth inhibition of human A549 cells at 50 microM measured after 72 hrs by MTT assay. The class given is functional. The conditions noted are these: for inhibition of growth at 50 µM: read-out: GI. Put shortly: (§1)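 A549, Caco-2 and SF268 cells were grown in DMEM (4.5 g/L glucose) with 10% heat-inactivated FBS and pen-strep at 37 °C, 5% CO2. After 24 h, medium was replaced with compound at 10, 25, 35, 50 or 75 μM (final 0.5% DMSO; vehicle controls) for 72 h. MTT (0.25 mg/mL final) was added for 3 h, formazan was dissolved in DMSO, and A570 minus A690 was read. Triplicate wells per condition were normalized to DMSO control as 100%; IC50 was taken from dose-response curves over ≥3 experiments.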
(In general: Tetrazolium assays rely on reduction of a dye to a coloured formazan, in cell work by metabolically active cells.)

The test system of data set [2] is A549. The experiment in a line: Growth inhibition of human A549 cells measured after 72 hrs by MTT assay. The conditions noted are these: A549, 72 h. The class given is functional, cell-based. The method in brief: as §1
A further data set has as its system Caco-2. The experiment in a line: Growth inhibition of human Caco-2 cells up to 75 uM measured after 72 hrs by MTT assay. Type of data set: functional, cell-based. The method in brief: as §1
The test system of the next data set is SF-268. Kind of data set: Growth inhibition of human SF-268 cells upto 75 microM measured after 72 hrs by MTT assay. The class given is functional, cell-based. Put shortly: as §1
The test system of another data set is HUVEC. Kind of data set: Growth inhibition of HUVEC cells upto 75 microM measured after 72 hrs by MTT assay. The following applies: human. Type of data set: cell-based.
Data set [3] concerns A549. The experiment in a line: Antitumor activity against human A549 cells assessed as decrease in c-myc mRNA expression measured at 50 microM by RT-PCR analysis. The class given is functional, cell-based. The method in brief:
(§2)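 A549 cells were treated with 50 μM compound alongside DMSO controls. mRNA levels were measured by quantitative real-time RT-PCR and expressed relative to the DMSO control.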

Data set [4] relates to A549. Kind of data set: Antitumor activity against human A549 cells assessed as decrease in STAT3 mRNA expression measured at 50 microM by RT-PCR analysis. The class given is functional, cell-based. The method in brief:
as §2

Data set [5] deals with A549. The experiment in a line: Down regulation of […] protein expression in human A549 cells measured at 50 uM by Western blot analysis. Type of data set: functional, cell-based. The method in brief: (§3)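 A549 cells were treated with 50 μM compound or DMSO and lysed in RIPA buffer; lysates were spun at 17 000g for 15 min at 4 °C and protein was measured by Bradford assay. 35 μg of protein was run on SDS-PAGE and semidry-transferred to nitrocellulose, then blocked 1 h in 5% BSA/TBS-0.1% Tween-20. Blots were probed overnight at 4 °C with anti-phospho-STAT3 and anti-STAT3 (1:1000) plus β-actin (1:20 000) as loading control, followed by secondary antibodies for 1.30 h at r.t.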
Background: Immunoblotting shows a protein as a band on a membrane.

Data set [6] deals with Signal transducer and activator of transcription 3 (Homo sapiens) (UniProt P40763). The experiment in a line: Inhibition of phosphorylated STAT3 expression in human A549 cells measured at 50 uM by Western blot analysis. Type of data set: cell-based. Put shortly: as §3
Signal transducer and activator of transcription 3 (Homo sapiens), sequence (P40763 whole entry): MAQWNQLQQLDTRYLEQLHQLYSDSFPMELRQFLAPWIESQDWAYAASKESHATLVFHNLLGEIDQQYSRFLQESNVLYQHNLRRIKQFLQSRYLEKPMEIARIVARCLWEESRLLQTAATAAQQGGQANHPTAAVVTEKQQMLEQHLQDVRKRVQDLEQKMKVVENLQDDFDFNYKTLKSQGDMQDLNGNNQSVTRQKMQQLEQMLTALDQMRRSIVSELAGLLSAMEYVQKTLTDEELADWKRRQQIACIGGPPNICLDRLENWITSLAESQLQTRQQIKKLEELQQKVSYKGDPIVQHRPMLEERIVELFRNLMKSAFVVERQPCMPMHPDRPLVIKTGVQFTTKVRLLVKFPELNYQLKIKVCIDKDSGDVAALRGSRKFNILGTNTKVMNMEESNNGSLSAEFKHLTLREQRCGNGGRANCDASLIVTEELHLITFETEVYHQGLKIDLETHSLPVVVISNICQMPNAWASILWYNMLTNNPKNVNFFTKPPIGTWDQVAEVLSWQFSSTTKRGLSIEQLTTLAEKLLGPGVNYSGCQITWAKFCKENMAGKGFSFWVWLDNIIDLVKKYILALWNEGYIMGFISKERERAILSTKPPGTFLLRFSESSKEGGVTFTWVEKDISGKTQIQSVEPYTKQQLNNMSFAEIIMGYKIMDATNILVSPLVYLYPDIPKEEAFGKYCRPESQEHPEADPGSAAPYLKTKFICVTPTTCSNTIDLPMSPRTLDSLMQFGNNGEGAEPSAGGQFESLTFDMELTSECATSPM

For the compound `CCCCCCCCCC(O)CCCCCCCC(=O)O` (stereo not drawn), the inhibition of growth at 50 µM in the data set with A549 [1] was > 50%.
In the case of `CCCCCCCCCCCCC(=O)CCCCC(=O)O`, in the data set with A549 [1], the inhibition of growth at 50 µM was > 50%. In addition, in the data set with A549 [2], half-maximal inhibition (IC50) required 26 µM. Further, the “growth inhibition (GI)” value in the data set on Caco-2 and in the data set with SF-268 was “inactive” throughout. Further, the Activity result with HUVEC was “Non-Toxic”. The outcome in the data set with A549 [3], in the data set on A549 [4] and in the data set on A549 [5] was Active. The inhibition entry in data set [6] is “Active”.
As for `CCCCCCCCCCCCCCCCCC(=O)O`, the “growth inhibition (GI)” value in the data set on A549 [1] is “inactive”.
Consider `CCCCCCCCCCCC(=O)CCCCCC(=O)O`, for which the inhibition of growth at 50 µM in the data set on A549 [1] is > 50%. For the same compound, the IC50 in the data set on A549 [2] turned out to be 28 µM. Besides, the “growth inhibition (GI)” value in the data set on Caco-2 and in the data set on SF-268 was “inactive” throughout. Also, the result in the data set on A549 [3], in the data set with A549 [4] and in the data set on A549 [5] was Active. In addition, in [6], the inhibition result was “Active”.
In the case of `CCCCCCCCCCC[C@@H](O)CCCCCC(=O)O`, the inhibition of growth at 50 µM in the data set on A549 [1] was > 50%. In addition, the Activity result with HUVEC was “Non-Toxic”.
Consider `CCCCCCCCCCC(=O)CCCCCCC(=O)O`, for which the inhibition of growth at 50 µM in the data set with A549 [1] was > 50%. In the data set on A549 [2], this compound gave an IC50 of 37 µM. Besides, the “growth inhibition (GI)” value in the data set on Caco-2 and in the data set on SF-268 was “inactive” each time.
`CCCCCCCCCCCCCCCC(=O)O`: the “growth inhibition (GI)” value in the data set with A549 [1] was “inactive”.
As for `CCCCCCCCCCCCCC(=O)CCCC(=O)O`, the inhibition of growth at 50 µM with A549 [1] is > 50%. In the data set on A549 [2], this compound returned an IC50 of 49 µM.
